Screening results: PubChem BioAssay, several laboratories
Hits are enriched below; roughly 4% of the tested compounds scored in any of these assays.
ERa coact pot = enhancers of ERα–SRC-1 coactivator binding, primary screen, biochemical, TR-FRET, ERα LBD, low estradiol; coactivator binding (% of control), % at 25.6 µM; TR-FRET ERalpha-LBD/SRC-Cy5 coactivator binding, 2 h; 100 = basal binding, no effect; AID 639, 2007; 86,000 tested, 1.3% active; in the data active = activity above about 200%;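 note: binding measured in presence of low estradiol as agonist stimulus; 0% = peptide alone without receptor and 100% = receptor with peptide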
HIV Rev-RRE inh = HIV-1 Rev-RRE binding inhibitors, primary screen, biochemical, FRET, protein-RNA interaction; P05866; Rev peptide-RRE RNA binding; inhibition, % at 8 µM; 97,000 tested, 0.79% active; AID 704, 2007;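 active = inhibition above the screen-wide mean plus 3 SD, cut at about 35% in these data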;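 note: 0% = median DMSO wells and 100% = median Neomycin B control wells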
Target sequence (P05866 whole entry, looked up): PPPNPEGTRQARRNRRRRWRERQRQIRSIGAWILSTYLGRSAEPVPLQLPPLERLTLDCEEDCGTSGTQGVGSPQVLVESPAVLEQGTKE
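Test system: Cy5-tagged RRE RNA duplex with fluorescein-tagged Rev peptide; Probe or stimulus: labelled Rev peptide; Schedule: 5 min preincubation and 15 min binding, 25 °C; Signal: FRET fluorescence readout; Evaluation: % inhibition from 671/540 nm acceptor-to-donor ratio, scaled between controls; Control set: DMSO and neomycin B.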
FAK blocker = FAK kinase inhibitors, primary screen, biochemical; inhibition, %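 (tested at 7 µM)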; Focal adhesion kinase 1 (Homo sapiens), Q05397; 97,000 tested, 0.84% active; biochemical FAK kinase activity assay;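 note: 0% = DMSO and 100% = reference compound high control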
Smad3 inh = Smad3/FoxH1 peptide binding inhibitors, primary screen, biochemical, TR-FRET; 88,000 tested, 0.29% active; TR-FRET Smad3/Dy647-FoxH1 peptide binding, europium anti-His; inhibition, % at 25 µM;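 active = compounds that reduce the energy-transfer binding signal between the protein and its labelled peptide by more than half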;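 note: 0% = Smad3 plus labelled peptide maximal FRET and 100% = peptide-only background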
ERb coact inh = inhibitors of ERβ-SRC1 coactivator interaction, primary screen, biochemical, TR-FRET, ERβ LBD, SRC-1 peptide; TR-FRET ER-beta LBD / SRC1-Cy5 peptide binding; receptor agonist-loaded with 1 µM estradiol; Estrogen receptor beta (Homo sapiens), Q92731; inhibition, % at 25.6 µM; 86,000 tested, 1.3% active;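 active = compounds whose percent inhibition of the receptor-coactivator binding signal exceeds about 50% in the single-dose screen, limit read from the data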;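 note: 0% = receptor plus peptide wells without compound and 100% = peptide-only wells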
Target sequence (Q92731 whole entry, looked up, the tested form may be a part): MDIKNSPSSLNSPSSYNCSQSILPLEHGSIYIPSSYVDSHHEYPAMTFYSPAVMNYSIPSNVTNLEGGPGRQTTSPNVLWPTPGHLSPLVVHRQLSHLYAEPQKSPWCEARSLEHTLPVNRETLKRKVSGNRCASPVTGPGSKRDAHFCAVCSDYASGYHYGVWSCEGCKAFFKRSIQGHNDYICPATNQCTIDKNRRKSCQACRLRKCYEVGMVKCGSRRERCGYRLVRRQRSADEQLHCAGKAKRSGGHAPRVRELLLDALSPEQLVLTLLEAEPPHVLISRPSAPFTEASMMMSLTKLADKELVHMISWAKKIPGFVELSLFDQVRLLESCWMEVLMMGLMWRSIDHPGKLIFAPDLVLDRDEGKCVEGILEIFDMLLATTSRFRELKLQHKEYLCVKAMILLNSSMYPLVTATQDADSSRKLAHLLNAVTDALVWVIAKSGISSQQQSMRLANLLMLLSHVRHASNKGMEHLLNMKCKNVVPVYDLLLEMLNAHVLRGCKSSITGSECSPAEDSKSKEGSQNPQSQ
ERa coact inh = ERα–SRC-1 coactivator interaction inhibitors, primary screen, biochemical, TR-FRET, ERα LBD, estradiol-bound; TR-FRET ER-alpha LBD / SRC-1 peptide; 86,000 tested, 1.7% active; inhibition, % at 25.6 µM; Estrogen receptor (Homo sapiens), P03372; in the data active = inhibition above about 50%;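 note: 0% = receptor plus peptide control and 100% = peptide only without receptor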
FAK inh conf = FAK kinase inhibitors, retest, confirmation, biochemical. FAK kinase biochemical inhibition assay. shares compounds with FAK blocker. 750 tested, 28% active. inhibition, % at 7 µM
The depositor's hits bear a star; [ ] = dose if it differs, or a comment. Cut-off read from the data, not from the text of the source, unless noted: active = inhibition above about 19%; inactive = the rest.

Screening N=C(N)SCCc1ccncc1 returned Smad3 inh 27.7.
`Cc1cc(/C=N/NC(=O)c2cccc([N+](=O)[O-])c2)c(C)n1-c1ccc(Cl)cc1Cl` gave HIV Rev-RRE inh 0.0, FAK blocker 19.9* and FAK inh conf 10.0.
CC1CCCCC12NC(=O)N(CC(=O)c1ccc[nH]1)C2=O (stereo not given) was read as ERa coact pot 59.5, HIV Rev-RRE inh 13.4, FAK blocker -6.4, Smad3 inh 10.0, ERb coact inh 24.6 and ERa coact inh 16.4.
Cn1c(=O)c(C(=O)Nc2cnccn2)c(O)c2ccccc21 was read as ERa coact pot 171.3, Smad3 inh 20.5, ERb coact inh 19.5 and ERa coact inh 34.1.
Screening COc1ccc(Cc2nc3ccc(S(=O)(=O)N4CCOCC4)cc3[nH]2)cc1 returned ERa coact pot 96.5, HIV Rev-RRE inh -4.5, FAK blocker 95.5*, Smad3 inh -4.8, ERb coact inh -7.5, ERa coact inh 59.8* and FAK inh conf 0.7.
For Cc1ccc(C(=O)NNC(=O)CSc2nnc3c(n2)[nH]c2ccc(F)cc23)cc1 the results were HIV Rev-RRE inh -39.3, FAK blocker 69.2* and FAK inh conf 38.8*.
O=C(O)c1ccccc1-c1ccccc1C(=O)Nc1ccc2c(c1)Cc1cc(F)ccc1-2 was read as Smad3 inh 20.8.
Screening N#C[C@H](c1ccccc1)N1CCCN([C@@H](C#N)c2ccccc2)C1c1ccccc1O (stereo not given in full) returned Smad3 inh 44.6.
For O=C(N/N=C1/C(=O)c2cccc3cccc1c23)c1ccc(Cl)cc1 the results were HIV Rev-RRE inh 1.7, FAK blocker 92.2* and FAK inh conf 87.0*.
Screening COc1ccc(/C=N/NC(=O)c2ccc(Cn3cc([N+](=O)[O-])cn3)o2)cc1O returned HIV Rev-RRE inh 7.2 and FAK blocker -0.4.
For COc1ccc(N2CCN(c3ncnc4c3[nH]c3ccccc34)CC2)cc1 the results were ERa coact pot 93.3, HIV Rev-RRE inh 6.9, FAK blocker 1.6, Smad3 inh -2.9, ERb coact inh -9.2 and ERa coact inh -7.9.
Screening N#Cc1ccsc1NC(=O)CN1CCCCCC1 returned HIV Rev-RRE inh 8.2 and FAK blocker -1.1.
Screening CC(C)(C)N1C(=O)Cc2c1nc(N)c1c(N)nc(N3CCCCC3CO)c(C#N)c21 (stereo not given) returned ERa coact pot 108.6, HIV Rev-RRE inh 30.3, FAK blocker 55.9*, Smad3 inh 10.1, ERb coact inh 20.4, ERa coact inh 3.8 and FAK inh conf 0.4.
CN(CCO)c1nc(N)c2c(N)nc3c(c2c1C#N)CC(=O)N3C1CCCC1 was read as ERa coact pot 56.9, HIV Rev-RRE inh 12.3, FAK blocker 35.2*, Smad3 inh 8.2, ERb coact inh 34.3, ERa coact inh 23.5 and FAK inh conf -0.2.
`O=C(CSc1nnc(COc2ccccc2)n1Cc1ccco1)NCc1ccco1` gave ERa coact pot 132.7, HIV Rev-RRE inh 1.1, FAK blocker 3.0, Smad3 inh 4.9, ERb coact inh 39.1 and ERa coact inh 45.6.
For Cn1nc(-c2ccc(Cl)cc2)nc2c(=O)n(C)c(=O)nc1-2 the results were ERa coact pot 103.7, HIV Rev-RRE inh 26.3, FAK blocker 69.2*, Smad3 inh 80.1*, ERb coact inh -12.3, ERa coact inh -19.5 and FAK inh conf 66.9*.
For Cn1nnnc1SCC(=O)NC1CCCCC1 the results were ERa coact pot 104.8, HIV Rev-RRE inh 0.3, FAK blocker -2.9, Smad3 inh 2.5, ERb coact inh 3.5 and ERa coact inh -4.0.
For NC(=O)CC(c1ccccc1)c1ccco1 (stereo not given) the results were ERa coact pot 100.9, HIV Rev-RRE inh 10.0, FAK blocker 1.3, Smad3 inh 8.0, ERb coact inh -20.1 and ERa coact inh -2.5.
For N#Cc1c(SCC(N)=O)nc2c(c1-c1ccc(O)cc1)CCCC2 the results were ERa coact pot 50.9, HIV Rev-RRE inh 1.2, FAK blocker -1.7, Smad3 inh -25.0, ERb coact inh -0.8 and ERa coact inh 3.1.
For Cc1cc(NC(=O)Cc2cccs2)no1 the results were ERa coact pot 16.6, HIV Rev-RRE inh -2.1, FAK blocker 40.0*, Smad3 inh 5.1, ERb coact inh 88.7*[fluorescence artefact?], ERa coact inh 96.8*[fluorescence artefact?] and FAK inh conf 27.9*.
For CCCSc1nc2c(cnn2-c2ccc(C)cc2)c(=O)[nH]1 the results were ERa coact pot 297.5*[fluorescence artefact?], HIV Rev-RRE inh 3.8, FAK blocker 22.7*, Smad3 inh 17.1, ERb coact inh 37.1, ERa coact inh 5.9 and FAK inh conf 9.4.
For Cc1ccc(SCc2ccc(C(=O)NCc3ccncc3)cc2)cc1 the results were HIV Rev-RRE inh 8.7, FAK blocker 43.3* and FAK inh conf 2.7.
Screening O=c1c(-c2nc3ccccc3o2)c2oc3ccccc3n2c2ccccc12 returned HIV Rev-RRE inh 8.8, FAK blocker 23.6* and FAK inh conf -0.5.
For Cc1ccc2nc3c(cc(C(N)=S)c(=N)n3CCCOC(C)C)c(=O)n2c1 the results were ERa coact pot 118.0, HIV Rev-RRE inh 59.1*, FAK blocker 28.3*, Smad3 inh 4.5, ERb coact inh -12.9, ERa coact inh 6.4 and FAK inh conf -2.1.
COc1cccc(CNC(=O)C2=C(C)C(=O)OC23CCC(C)CC3)c1 (stereo not given) was read as HIV Rev-RRE inh 3.2 and FAK blocker 0.7.
For OCCN(CO)CO the results were Smad3 inh -7.4.
Screening O=C1c2ccccc2-c2ccc(N(Cc3ccc(Br)cc3)Cc3ccc(Br)cc3)cc21 returned Smad3 inh 4.2.
For COc1cc(/C=N/NC(=O)c2sc(N)c(C#N)c2C)ccc1O the results were HIV Rev-RRE inh 8.9 and FAK blocker 3.2.
